The sample as a whole holds a higher share of hits than the screen did.
NALP1 inh = blocks the NALP1 inflammasome reconstituted in yeast; S. cerevisiae NALP1/ASC/caspase-1 growth, X-gal OD620, 72 h; AID 2071; inhibition, % at 10 µM; actives 0.61% (n = 280,000); in the data active = inhibition mostly above about 24%, no sharp cut-off; inactive = mostly below about 32%
Lmaj promast = Leishmania major promastigote growth inhibition; Leishmania major promastigotes, resazurin fluorescence viability; inhibition, % at 10 µM; actives 9% (n = 200,000); AID 1063; in the data active = inhibition above about 50%;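 note: promastigotes grown with compound for 44 hours at 28 °C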
NALP3 yeast inh = blocks the NALP3 inflammasome reconstituted in yeast. Yeast reconstituted NLRP3/ASC/caspase-1, beta-gal luminescence, 24 h. inhibition, % at 10 µM. actives 0.39% (n = 330,000);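 active = inhibition of 50% or more; inactive = inhibition below 50%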
T cruzi inh = T. cruzi replication inhibition. T. cruzi beta-gal in NIH3T3, luminescence, 90 h. inhibition, % (no concentration beside the values). actives 1.4% (n = 300,000). AID 1885;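 active = mean inhibition across valid replicates above about 55%, limit read from the data; inconclusive = mean below that limit but half or more replicates reach it; inactive = mean below it, under half of replicates reach it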;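 note: signal also drops with host cell toxicity which is not excluded here; higher percent means less beta-gal luminescence so fewer parasites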
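Incubation – ≥90 h infection period, 3 h prior cell attachment · System – NIH/3T3 fibroblasts plus reporter T. cruzi · Doses – compound pinned at 50 nL/well, DMSO · Read-out basis – percent inhibition of parasite-derived β-gal signal · Signal – luminescent β-galactosidase signal after 60 min lysis · Also added – 5000 T. cruzi trypomastigotes/well · Medium – Low-serum DMEM with 2% FBS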
Calb FLC = affects C. albicans growth with fluconazole | C. albicans CaCi-2 + fluconazole, Alamar Blue growth, 48 h | growth inhibition, % (no concentration beside the values) | actives 0.57% (n = 300,000) | AID 1979;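 active = growth inhibition above about 58% in most replicates, limit read from the data, passing the limit was not always enough; inconclusive = exactly half the replicates above a set limit; inactive = most replicates below a set limit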;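 note: all wells also contain fluconazole at 8 µg/ml as a sub-toxic cotreatment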
PolyA inh = inhibitors of polyadenylation in S. cerevisiae; AID 1875; actives 0.02% (n = 300,000); activity score, % at 12 µM; S. cerevisiae SKY197-pL101 polyadenylation reporter, beta-gal luminescence; efflux-impaired pdr1/pdr3 knockout yeast; score 100 = 6 SD above DMSO;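 active = lowest replicate activity score at least 50, where 100 means six control SD above control mean; inconclusive = lowest score under 50 but half or more replicates reach 50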;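 note: yeast exposed to compound for 9 h at 30 °C; higher score means more reporter readthrough which indicates perturbed polyadenylation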
Hits are given with their value; - = inactive; ? = inconclusive; . = no result given.

SMILES	NALP1 inh	Lmaj promast	NALP3 yeast inh	T cruzi inh	Calb FLC	PolyA inh
COCCn1nnnc1C(c1cc2cc(OC)ccc2[nH]c1=O)N1CCC(Cc2ccccc2)CC1 (stereo unspecified)	-	50	-	-	-	-
CCN(CC(=O)Nc1ccc2c(c1)OCCO2)c1nc(-c2cccnc2)nc2ccccc12	-	52.5	-	-	-	-
O=C(COC(=O)/C=C/c1ccccc1Cl)NCCc1ccc(Cl)cc1Cl	-	-	-	-	-	-
CN(C)CCNc1ncnc2c1sc1nc(-c3ccccc3)c3c(c12)CCCC3	44.9	.	-	-	-	-
O=C(CNC(=O)c1ccncc1)N/N=C/c1cc(Br)ccc1O	-	98	-	-	-	-
OCCC1CN(CCCc2ccccc2)CCN1Cc1ccc(F)cc1 (stereo unspecified)	-	.	-	-	-	-
N/C(=N\N=C\c1ccnc2ccccc12)SC1CC(=O)N(c2ccc(Br)cc2)C1=O (stereo unspecified)	-	-	-	-	-	-
CCOC(=O)Cn1cc(Cl)c(=O)c(Cl)c1	.	.	-	-	-	-
c1cncc(-c2nc(NCC3COc4ccccc4O3)c3ccccc3n2)c1 (stereo unspecified)	-	77.0	-	-	-	-
COc1ccc(C(=O)N/N=C/c2cc(Br)ccc2O)cc1OC	-	.	-	55.9	-	-
CN(CC1CCCO1)S(=O)(=O)c1ccc(C(=O)Nc2ccccc2F)cc1 (stereo unspecified)	-	.	-	-	-	-
COc1ccc(S(=O)(=O)NCC(c2cccnc2)N2CCN(C)CC2)cc1C (stereo unspecified)	-	-	-	-	-	-
COc1nnc(-c2ccc(N3CCCCC3)c(NC(=O)C3CCCCC3)c2)c2ccccc12	-	54	-	-	?	-
Fc1ccc(C2=NN(c3ccccc3)C(c3ccco3)C2)cc1 (stereo unspecified)	-	-	-	-	-	-
COC(=O)Nc1ccc(S(=O)(=O)N2CCCC(C(=O)N3CC(C)OC(C)C3)C2)cc1 (stereo unspecified)	-	-	-	-	-	-
CCc1ccc(OCCCCN(C)Cc2ccccc2)cc1	-	.	-	55	-	-
CCN1CCN(c2cc(C)c3cc(NC(=S)N4CCCC(C)C4)ccc3n2)CC1 (stereo unspecified)	-	95.6	-	-	-	-
O=C(Nc1cccc(S(=O)(=O)N2CCCCC2)c1)c1cnccn1	-	86.6	-	-	-	-
CCCCn1c(SCC(=O)Nc2ccc3c(c2)CCC3)nc2ccccc2c1=O	-	69	-	-	-	-
O=C(Nc1nc(-c2cccs2)cs1)c1cccc(S(=O)(=O)N2CCCCC2)c1	-	-	-	61.6	.	-
O=c1n(Cc2ccccc2Cl)nc2n1-c1ccccc1SC2	-	.	-	-	-	-
CCOC(=O)C1(Cc2cccc(F)c2)CCN(Cc2cnn(CC)c2C)CC1	-	69	-	-	-	-
OC(COc1ccc(Cl)cc1)CN1C2=NCCCN2c2ccccc21 (stereo unspecified)	-	63.3	-	-	-	-
Cc1c(C(=O)Nc2ccc(F)cc2)sc2ncn(CC(=O)N3CCCCC3)c(=O)c12	-	.	-	-	-	-
C=CCc1ccccc1OCC(=O)N/N=C/c1ccc(OC(C)=O)cc1OC(C)=O	-	98	-	-	-	-
SMILES	NALP1 inh	Lmaj promast	NALP3 yeast inh	T cruzi inh	Calb FLC	PolyA inh
Cc1ccc(C)c2sc(N3CCN(C(=O)c4ccc([N+](=O)[O-])o4)CC3)nc12	.	.	-	-	-	-
COc1cccc(/C=N/NC(=O)C(C)Sc2ccccc2)c1 (stereo unspecified)	30	-	-	-	-	-
Cc1ccc(NC(=S)c2ccncc2)c(C)c1	-	.	-	-	-	-
Cc1cccc(NC(=S)N(CCCN2CCOCC2)Cc2ccco2)c1	-	-	-	-	-	-
COc1cc(C(=O)NNC(=O)CN2C(=O)NC(C)(c3ccc(C)cc3)C2=O)cc(OC)c1OC (stereo unspecified)	.	.	-	.	.	.
O=C(COC(=O)c1ccccc1C(=O)OCC(=O)NCCc1c[nH]c2ccccc12)NCCc1c[nH]c2ccccc12	.	.	-	-	-	-
C/C(=N/NC(=O)Nc1ccccc1)c1ccc(C)cc1	-	51	-	-	-	-
CC(=O)Nc1c(I)c(C(=O)N[C@H]2C(O)O[C@H](CO)[C@@H](O)[C@@H]2O)c(I)c(N(C)C(C)=O)c1I (stereo partly specified)	.	.	-	.	.	.
O=C1CC2(CCN(C(=O)COc3ccccc3F)CC2)Oc2ccccc21	.	.	-	-	-	-
Cc1ccc(S(=O)(=O)NCCC(=O)NNC(=O)c2ccccc2O)cc1C	.	.	-	-	-	-
CC(C)(C)c1cc(C(=O)N/N=C/c2cc3c(cc2Br)OCO3)n[nH]1	-	.	-	-	-	-
Cc1[nH]c2ccccc2c1CN1CCc2ccccc2C1	-	100	-	-	-	-
O=C(CNCC1CCCCC1)Nc1cccc(S(=O)(=O)N2CCOCC2)c1	-	79.3	-	-	-	-
OC(COc1ccc2c(c1)OCO2)CN1CCCCC1 (stereo unspecified)	-	-	-	-	-	-
O=C(O)c1cccc(CSc2ncccn2)c1	-	-	-	-	-	-
COc1ccc(-c2csc3ncnc(N4CCN(S(=O)(=O)c5cccc(C(F)(F)F)c5)CC4)c23)cc1	.	.	-	-	-	-
COc1ccc(C(c2nnnn2Cc2ccc(F)cc2)N2CCN(c3ccc(OC)cc3)CC2)cc1 (stereo unspecified)	-	94	-	-	-	-
CCC(C)(C(=O)NC1CCCC1)N(C(=O)CC1NC(=O)NC1=O)c1ccc(C)cc1 (stereo unspecified)	-	-	-	-	-	-
CC(Sc1ccc(Cl)cc1)C(=O)NCc1ccc2c(c1)OCO2 (stereo unspecified)	-	-	-	-	97.2	-
CCCCn1c(NC(=S)Nc2ccccc2)nc2ccccc21	-	80.0	-	-	-	-
CN(CC(=O)Nc1ccccc1Br)C(=O)CCCSc1nc2ccccc2[nH]1	.	.	-	-	-	-
Cc1cc(OCCCCCNCCO)cc(C)c1Cl	-	98	-	-	-	-
C=CCCC(=O)N1CCC(n2nccc2NC(=O)c2ccc(OC)cc2)CC1	-	.	-	-	-	-
Cc1ccc(-n2c3c(cc(C(=O)NCc4ccco4)c2=O)C(=O)CC(C)(C)C3)cc1	-	51	-	-	-	-
COc1cccc(/C=N/NC(=O)N/N=C/c2cccc(OC)c2O)c1O	-	.	-	-	-	-
Cc1nn(Cc2ccc(Cl)cc2)c(C)c1NC(=O)c1cc(-c2ccc3c(c2)OCO3)on1	-	-	-	56	-	-
